Results reported in ChEMBL document CHEMBL1144013, “Indol-3-yl-tetramethylcyclopropyl ketones: effects of indole ring substitution on CB2 cannabinoid receptor activity” (J Med Chem, 2008).

Key:
[1] = biological target: T1, Cannabinoid receptor 2 (Homo sapiens, UniProt P34972); assay: Displacement of [3H]CP-55940 from human recombinant CB2 receptor expressed in HEK cells; assay type: cell-based, HEK293
[2] = biological target: Cannabinoid receptor 1 (Homo sapiens, UniProt P21554); assay: Displacement of [3H]CP-55940 from human recombinant CB1 receptor expressed in HEK cells; assay type: cell-based, HEK293
Chain of Cannabinoid receptor 1 (P21554 whole entry): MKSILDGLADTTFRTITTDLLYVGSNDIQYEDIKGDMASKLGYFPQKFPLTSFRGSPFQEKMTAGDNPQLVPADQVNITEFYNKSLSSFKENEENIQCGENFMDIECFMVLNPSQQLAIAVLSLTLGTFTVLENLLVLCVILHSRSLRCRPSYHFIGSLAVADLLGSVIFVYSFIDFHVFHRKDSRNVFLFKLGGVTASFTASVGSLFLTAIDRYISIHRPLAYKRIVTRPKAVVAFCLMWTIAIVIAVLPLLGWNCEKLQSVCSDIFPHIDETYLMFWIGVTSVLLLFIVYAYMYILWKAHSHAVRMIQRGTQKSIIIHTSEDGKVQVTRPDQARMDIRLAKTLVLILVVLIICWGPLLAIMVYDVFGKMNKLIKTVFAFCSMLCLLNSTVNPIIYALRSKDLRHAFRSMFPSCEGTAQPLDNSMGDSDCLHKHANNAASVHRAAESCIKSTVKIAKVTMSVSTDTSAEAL

[3] = biological target: T1, Cannabinoid receptor 2; assay: Agonist activity at human recombinant CB2 receptor expressed in HEK cells assessed as calcium mobilization by FLIPR; assay type: functional, cell-based, HEK293
Procedure, shortened: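 HEK cells stably coexpressing human CB2 and chimeric Gαq/o5 protein, seeded 75,000/well one day before; no-wash calcium dye.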

[4] = species on record: Homo sapiens; assay: Selectivity for human recombinant CB2 receptor over human recombinant CB1 receptor
Procedure, shortened: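 Ki ratio from [3H]CP-55940 (0.5 nM) competition binding: human CB1 membranes from stably expressing […] cells versus human CB2 membranes from stably expressing HEK cells. Tris-HCl pH 7.4 buffer with EDTA, MgCl2, BSA; 90 min at 30 °C; filtration counting; nonspecific with 10 µM unlabeled ligand; ≥3 experiments in duplicate.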

T1 sequence (P34972 whole entry): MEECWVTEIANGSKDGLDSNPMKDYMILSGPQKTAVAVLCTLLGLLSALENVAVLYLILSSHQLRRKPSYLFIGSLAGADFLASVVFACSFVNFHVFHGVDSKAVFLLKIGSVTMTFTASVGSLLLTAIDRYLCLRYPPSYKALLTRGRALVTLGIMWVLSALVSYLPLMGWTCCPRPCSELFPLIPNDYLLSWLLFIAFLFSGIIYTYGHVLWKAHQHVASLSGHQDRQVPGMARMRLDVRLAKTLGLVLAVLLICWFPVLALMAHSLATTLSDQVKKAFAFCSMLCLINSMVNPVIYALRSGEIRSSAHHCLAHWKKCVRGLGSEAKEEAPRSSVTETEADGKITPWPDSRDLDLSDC

CC1(C)C(C(=O)c2cn(CC3CCOCC3)c3ccc(CN)cc23)C1(C)C
Ki ([1]; read-out: Ki): > 1000 nM | Ki ([2]; read-out: Ki): > 10000 nM | EC50 [3]: > 10 µM

CC1(C)C(C(=O)c2cn(CC3CCOCC3)c3cc(S(C)(=O)=O)ccc23)C1(C)C
Ki ([1]; read-out: Ki): 3 nM | Ki ([2]; read-out: Ki): 1270 nM | Ratio Ki [4]: 423 | EC50 [3]: > 10 µM

CN1CCCCC1Cn1cc(C(=O)c2cc([N+](=O)[O-])ccc2I)c2ccccc21 (configuration not stated)
Ki ([1]; read-out: Ki): 11.5 nM | Ki ([2]; read-out: Ki): 1270 nM | Ratio Ki [4]: 110 | EC50 [3]: > 10 µM

COc1cc2c(cc1O)c(C(=O)C1C(C)(C)C1(C)C)cn2CC1CCOCC1
Ki ([1]; read-out: Ki): 0.7 nM | EC50 [3]: > 10 µM

CC1(C)C(C(=O)c2cn(CC3CCOCC3)c3ccc(-c4ccccc4)cc23)C1(C)C
Ki ([1]; read-out: Ki): 58 nM | EC50 [3]: > 10 µM

COc1cccc2c(C(=O)C3C(C)(C)C3(C)C)cn(CC3CCOCC3)c12
Ki ([1]; read-out: Ki): 0.12 nM | EC50 [3]: > 10 µM

CC1(C)C(C(=O)c2cn(CCN3CCOCC3)c3ccc(OCc4ccccc4)cc23)C1(C)C
Ki ([1]; hek293, read-out: Ki): > 1000 nM | Ki ([1]; read-out: Log Ki (converted)): > 1000 nM | Ki ([2]; read-out: Ki): > 10000 nM | EC50 [3]: > 10 µM

COc1ccc2c(C(=O)C3C(C)(C)C3(C)C)cn(CCN3CCOCC3)c2c1
Ki ([1]; read-out: Log Ki (converted)): 1.58 nM | EC50 [3]: > 10 µM

CC1(C)C(C(=O)c2cn(CC3CCOCC3)c3ccc(OCc4ccccc4)cc23)C1(C)C
Ki ([1]; read-out: Ki): 1.3 nM | Ki ([2]; read-out: Ki): 238 nM | Ratio Ki [4]: 183 | EC50 [3]: > 10 µM

CC1(C)C(C(=O)c2cn(CCN3CCOCC3)c3cc(OCc4ccccc4)ccc23)C1(C)C
Ki ([1]; read-out: Ki): 2.9 nM | EC50 [3]: > 10 µM

CC1(C)C(C(=O)c2cn(CC3CCOCC3)c3c(OCc4ccccc4)cccc23)C1(C)C
Ki ([1]; read-out: Ki): 3.1 nM | Ki ([2]; read-out: Ki): 1100 nM | Ratio Ki [4]: 353 | EC50 [3]: > 10 µM

CC1(C)C(C(=O)c2cn(CC3CCOCC3)c3c(O)cccc23)C1(C)C
Ki ([1]; read-out: Ki): 3.2 nM | EC50 [3]: > 10 µM

COC(=O)c1ccc2c(C(=O)C3C(C)(C)C3(C)C)cn(CC3CCOCC3)c2c1
Ki ([1]; read-out: Ki): 1.4 nM | EC50 [3]: > 10 µM

CC1(C)C(C(=O)c2cn(CC3CCOCC3)c3cc(Br)ccc23)C1(C)C
Ki ([1]; read-out: Ki): 0.65 nM | EC50 [3]: > 10 µM

COc1ccc2c(C(=O)C3C(C)(C)C3(C)C)cn(CC3CCOCC3)c2c1
Ki ([1]; read-out: Ki): 0.51 nM | Ki ([2]; read-out: Ki): 40 nM | Ratio Ki [4]: 78 | EC50 [3]: > 10 µM

CC1(C)C(C(=O)c2cn(CCN3CCOCC3)c3cccc(NS(C)(=O)=O)c23)C1(C)C
Ki ([1]; read-out: Ki): > 1000 nM | EC50 [3]: > 10 µM

CC1(C)C(C(=O)c2cn(CCN3CCOCC3)c3ccc(O)cc23)C1(C)C
Ki ([1]; read-out: Ki): 92 nM | Ki ([2]; read-out: Ki): > 10000 nM | Ratio Ki [4]: > 109 | EC50 [3]: > 10 µM

CC1(C)C(C(=O)c2cn(CCN3CCOCC3)c3cccc([N+](=O)[O-])c23)C1(C)C
Ki ([1]; read-out: Ki): 297 nM | Ki ([2]; read-out: Ki): > 10000 nM | Ratio Ki [4]: > 34 | EC50 [3]: > 10 µM

CC1(C)C(C(=O)c2cn(CC3CCOCC3)c3ccc(OCCCCO)cc23)C1(C)C
Ki ([1]; read-out: Ki): 260 nM | Ki ([2]; read-out: Ki): > 10000 nM | Ratio Ki [4]: > 38 | EC50 [3]: > 10 µM

COc1ccc2c(c1)c(C(=O)C1C(C)(C)C1(C)C)cn2CCN1CCOCC1
Ki ([1]; read-out: Ki): 237 nM | Ki ([2]; read-out: Ki): > 3500 nM | Ki ([2]; read-out: Log Ki (converted)): > 3470 nM | Ratio Ki [4]: > 15 | EC50 [3]: > 10 µM

COC(=O)c1ccc2c(c1)c(C(=O)C1C(C)(C)C1(C)C)cn2CC1CCOCC1
Ki ([1]; read-out: Ki): 238 nM | Ki ([2]; read-out: Ki): > 10000 nM | Ratio Ki [4]: > 42 | EC50 [3]: > 10 µM

CC1(C)C(C(=O)c2cn(CC3CCOCC3)c3cc(CN)ccc23)C1(C)C
Ki ([1]; read-out: Ki): 62 nM | Ki ([2]; read-out: Ki): > 1000 nM | Ratio Ki [4]: > 16 | EC50 [3]: > 10 µM

Cc1ccc2c(C(=O)C3C(C)(C)C3(C)C)cn(CC3CCOCC3)c2c1
Ki ([1]; read-out: Ki): 0.15 nM | EC50 [3]: > 10 µM

CC1(C)C(C(=O)c2cn(CC3CCOCC3)c3cc(C(F)(F)F)ccc23)C1(C)C
Ki ([1]; read-out: Ki): 3.5 nM | Ki ([2]; read-out: Ki): 70 nM | Ratio Ki [4]: 20 | EC50 [3]: > 10 µM

COc1cc2c(cc1OCc1ccccc1)c(C(=O)C1C(C)(C)C1(C)C)cn2CC1CCOCC1
Ki ([1]; read-out: Ki): 1.8 nM | EC50 [3]: > 10 µM

CC(=O)Nc1cccc2c1c(C(=O)C1C(C)(C)C1(C)C)cn2CCN1CCOCC1
Ki ([1]; read-out: Ki): > 1000 nM | Ki ([2]; read-out: Ki): > 2200 nM | Ki ([2]; read-out: Log Ki (converted)): > 2190 nM | EC50 [3]: > 10 µM
